According to ChEMBL document CHEMBL2040727, “Substituted thiazoles VI. Synthesis and antitumor activity of new 2-acetamido- and 2 or 3-propanamido-thiazole analogs” (2012):

Columns and labels:
Assay type in all cases: functional
[1] = Growth inhibition of human NCI-ADR-RES cells at 10 uM after 48 hrs by coulter counter analysis; settings: read-out: GI
Summary of the method: (§1)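 Single-dose NCI 60-line panel screen of test compounds. Cells grown in RPMI 1640 with 10% FBS. Compounds dissolved in DMSO, then diluted in phosphate buffer saline (final DMSO below 1%). Wells run in duplicate at 6 × 10⁴ cells/ml. Controls held PBS and DMSO at matching dilutions. Incubation 48 h at 37 °C under humidified 5% CO2. Cells diluted tenfold in saline and counted by Coulter counter. Percent growth inhibition taken from mean-graph of treated-cell growth.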

MDA-MB-231 = assay: Growth inhibition of human MDA-MB-231 cells at 10 uM after 48 hrs by coulter counter analysis; settings: MDA-MB-231, 48 h, read-out: GI; summary of the method: as §1
RXF 393 = assay: Growth inhibition of human RXF393 cells at 10 uM after 48 hrs by coulter counter analysis; settings: RXF 393, 48 h, read-out: GI; summary of the method: as §1
OVCAR-4 = assay: Growth inhibition of human OVCAR4 cells at 10 uM after 48 hrs by coulter counter analysis; settings: OVCAR-4, 48 h, read-out: GI; summary of the method: as §1
K562 = assay: Growth inhibition of human K562 cells at 10 uM after 48 hrs by coulter counter analysis; settings: K562, 48 h, read-out: GI; summary of the method: as §1
UACC-62 = assay: Growth inhibition of human UACC62 cells at 10 uM after 48 hrs by coulter counter analysis; settings: UACC-62, 48 h, read-out: GI
Summary of the method: (§2)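 Single-dose screen in the NCI 60 cell line panel. Cells grown in RPMI 1640 with 10% FBS. Compounds dissolved in DMSO and diluted in phosphate buffered saline, final DMSO under 1%. Duplicate wells seeded from culture at 6 × 10⁴ cells/ml. Incubated 48 h at 37 °C, humidified, 5% CO2. Cells diluted tenfold in saline and Coulter-counted. Percent growth inhibition computed against PBS/DMSO controls.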

NCI-H522 = assay: Growth inhibition of human NCI-H522 cells at 10 uM after 48 hrs by coulter counter analysis; settings: NCI-H522, 48 h, read-out: GI; summary of the method: as §1
NCI-H226 = assay: Growth inhibition of human NCI-H226 cells at 10 uM after 48 hrs by coulter counter analysis; settings: NCI-H226, 48 h, read-out: GI; summary of the method: as §1
UO-31 = assay: Growth inhibition of human UO31 cells at 10 uM after 48 hrs by coulter counter analysis; settings: UO-31, 48 h, read-out: GI; summary of the method: as §2
HOP-62 = assay: Growth inhibition of human HOP62 cells at 10 uM after 48 hrs by coulter counter analysis; settings: HOP-62, 48 h, read-out: GI; summary of the method: as §1
SF-268 = assay: Growth inhibition of human SF268 cells at 10 uM after 48 hrs by coulter counter analysis; settings: SF-268, 48 h, read-out: GI; summary of the method: as §1
OVCAR-5 = assay: Growth inhibition of human OVCAR5 cells at 10 uM after 48 hrs by coulter counter analysis; settings: OVCAR-5, 48 h, read-out: GI; summary of the method: as §1
DU-145 = assay: Growth inhibition of human DU145 cells at 10 uM after 48 hrs by coulter counter analysis; settings: DU-145, 48 h, read-out: GI; summary of the method: as §1
[2] = Growth inhibition of human Hs 578T cells at 10 uM after 48 hrs by coulter counter analysis; settings: read-out: GI; summary of the method: as §1
HCT-15 = assay: Growth inhibition of human HCT15 cells at 10 uM after 48 hrs by coulter counter analysis; settings: HCT-15, 48 h, read-out: GI; summary of the method: as §1
SW-620 = assay: Growth inhibition of human SW620 cells at 10 uM after 48 hrs by coulter counter analysis; settings: SW-620, 48 h, read-out: GI; summary of the method: as §2
SK-MEL-5 = assay: Growth inhibition of human SK-MEL-5 cells at 10 uM after 48 hrs by coulter counter analysis; settings: SK-MEL-5, 48 h, read-out: GI; summary of the method: as §1
HT-29 = assay: Growth inhibition of human HT-29 cells at 10 uM after 48 hrs by coulter counter analysis; settings: HT-29, 48 h, read-out: GI; summary of the method: as §1
A498 = assay: Growth inhibition of human A498 cells at 10 uM after 48 hrs by coulter counter analysis; settings: A498, 48 h, read-out: GI; summary of the method: as §1
RPMI-8226 = assay: Growth inhibition of human RPMI8226 cells at 10 uM after 48 hrs by coulter counter analysis; settings: RPMI-8226, 48 h, read-out: GI; summary of the method: as §1
SF-295 = assay: Growth inhibition of human SF295 cells at 10 uM after 48 hrs by coulter counter analysis; settings: SF-295, 48 h, read-out: GI; summary of the method: as §1
A549 = assay: Growth inhibition of human A549/ATCC cells at 10 uM after 48 hrs by coulter counter analysis; settings: A549, 48 h, read-out: GI; summary of the method: as §1
U-251 = assay: Growth inhibition of human U251 cells at 10 uM after 48 hrs by coulter counter analysis; settings: U-251, 48 h, read-out: GI; summary of the method: as §2
TK-10 = assay: Growth inhibition of human TK10 cells at 10 uM after 48 hrs by coulter counter analysis; settings: TK-10, 48 h, read-out: GI; summary of the method: as §2
UACC-257 = assay: Growth inhibition of human UACC257 cells at 10 uM after 48 hrs by coulter counter analysis; settings: UACC-257, 48 h, read-out: GI; summary of the method: as §2
SK-OV-3 = assay: Growth inhibition of human SKOV3 cells at 10 uM after 48 hrs by coulter counter analysis; settings: SK-OV-3, 48 h, read-out: GI; summary of the method: as §1

| Structure (SMILES) | inhibition of growth at 10 µM [1] [%] | inhibition of growth at 10 µM (MDA-MB-231) [%] | inhibition of growth at 10 µM (RXF 393) [%] | inhibition of growth at 10 µM (OVCAR-4) [%] | inhibition of growth at 10 µM (K562) [%] | inhibition of growth at 10 µM (UACC-62) [%] | inhibition of growth at 10 µM (NCI-H522) [%] | inhibition of growth at 10 µM (NCI-H226) [%] | inhibition of growth at 10 µM (UO-31) [%] | inhibition of growth at 10 µM (HOP-62) [%] | inhibition of growth at 10 µM (SF-268) [%] | inhibition of growth at 10 µM (OVCAR-5) [%] | inhibition of growth at 10 µM (DU-145) [%] | inhibition of growth at 10 µM [2] [%] | inhibition of growth at 10 µM (HCT-15) [%] | inhibition of growth at 10 µM (SW-620) [%] | inhibition of growth at 10 µM (SK-MEL-5) [%] | inhibition of growth at 10 µM (HT-29) [%] | inhibition of growth at 10 µM (A498) [%] | inhibition of growth at 10 µM (RPMI-8226) [%] | other results |
| --- | --- | --- | --- | --- | --- | --- | --- | --- | --- | --- | --- | --- | --- | --- | --- | --- | --- | --- | --- | --- | --- |
| Cc1cnc(NC(=O)CN2CCN(C)CC2)s1 | < 10 | < 10 | < 10 | < 10 | < 10 | < 10 | < 10 | < 10 | 10.2 | < 10 | < 10 | < 10 | < 10 | < 10 | < 10 | < 10 | < 10 | < 10 | < 10 | < 10 | inhibition of growth at 10 µM (SF-295): < 10%; inhibition of growth at 10 µM (A549): < 10%; inhibition of growth at 10 µM (U-251): < 10% |
| Cc1cnc(NC(=O)CN2CCN(c3ccccc3)CC2)s1 | < 10 | < 10 | < 10 | < 10 | < 10 | < 10 | < 10 | < 10 | 13.1 | < 10 | < 10 | < 10 | < 10 | < 10 | < 10 | < 10 | < 10 | < 10 | < 10 | < 10 | inhibition of growth at 10 µM (SF-295): < 10%; inhibition of growth at 10 µM (A549): < 10%; inhibition of growth at 10 µM (U-251): < 10% |
| CC(C(=O)Nc1nccs1)N1CCN(C)CC1 (centres undefined) | < 10 | < 10 | < 10 | < 10 | < 10 | < 10 | < 10 | < 10 | 19.4 | < 10 | < 10 | < 10 | < 10 | < 10 | < 10 | < 10 | < 10 | < 10 | < 10 | < 10 | inhibition of growth at 10 µM (TK-10): < 10%; inhibition of growth at 10 µM (UACC-257): < 10%; inhibition of growth at 10 µM (SK-OV-3): < 10%; inhibition of growth at 10 µM (SF-295): < 10%; inhibition of growth at 10 µM (A549): < 10%; inhibition of growth at 10 µM (U-251): < 10% |
| Cc1csc(NC(=O)C(C)N2CCN(C)CC2)n1 (centres undefined) | < 10 | 13.3 | < 10 | 16.2 | < 10 | 24 | 66.3 | < 10 | < 10 | 10.9 | < 10 | < 10 | < 10 | < 10 | 25.5 | < 10 | 11.3 | < 10 | < 10 | < 10 | inhibition of growth at 10 µM (TK-10): < 10%; inhibition of growth at 10 µM (UACC-257): < 10%; inhibition of growth at 10 µM (SK-OV-3): < 10%; inhibition of growth at 10 µM (SF-295): < 10%; inhibition of growth at 10 µM (A549): < 10%; inhibition of growth at 10 µM (U-251): 23.5% |
| CC(C(=O)Nc1nccs1)N1CCN(c2ccccc2)CC1 (centres undefined) | < 10 | < 10 | < 10 | < 10 | < 10 | < 10 | < 10 | < 10 | < 10 | < 10 | < 10 | < 10 | < 10 | < 10 | < 10 | < 10 | < 10 | < 10 | < 10 | < 10 | inhibition of growth at 10 µM (TK-10): < 10%; inhibition of growth at 10 µM (UACC-257): < 10%; inhibition of growth at 10 µM (SK-OV-3): < 10%; inhibition of growth at 10 µM (SF-295): < 10%; inhibition of growth at 10 µM (A549): < 10%; inhibition of growth at 10 µM (U-251): < 10% |
